This note sets out measurements from ChEMBL document CHEMBL5696442, “Discovery of type II inhibitors of TGFβ-activated kinase 1 (TAK1) and mitogen-activated protein kinase kinase kinase kinase 2 (MAP4K2)” (J Med Chem, 2015).

Bounds are passed on as bounds.

Data set [1] concerns the target Proto-oncogene tyrosine-protein kinase Src (Homo sapiens, UniProt P12931). Put plainly: Inhibition of SRC Lys1 labeling site in human A-375 cells at 5 uM by KiNativ Profiling analysis relative to control. It counts as cell-based.
Data set [2] addresses Cyclin-dependent kinase 9 (Homo sapiens) (UniProt P50750). Put plainly: Inhibition of CDK9 Lys2 labeling site in human A-375 cells at 5 uM by KiNativ Profiling analysis relative to control. It counts as cell-based. The method, boiled down: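 Live A375 melanoma cells were treated with compound at 5 or 0.5 μM. The cells were then lysed, and the lysates were labeled with a lysine-reactive ATP or ADP-biotin acyl probe (KiNativ). Inhibition is the compound's protection of each kinase labeling-site peptide from probe labeling, relative to untreated control.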

The target of data set [3] is Serine/threonine-protein kinase WNK2 (Homo sapiens) (UniProt Q9Y3S1). Kind of data set: Inhibition of Wnk2 ATP Loop labeling site in human A-375 cells at 5 uM by KiNativ Profiling analysis relative to control. The data set is classed as cell-based.
Chain of Serine/threonine-protein kinase WNK2 (Homo sapiens) (Q9Y3S1 whole entry): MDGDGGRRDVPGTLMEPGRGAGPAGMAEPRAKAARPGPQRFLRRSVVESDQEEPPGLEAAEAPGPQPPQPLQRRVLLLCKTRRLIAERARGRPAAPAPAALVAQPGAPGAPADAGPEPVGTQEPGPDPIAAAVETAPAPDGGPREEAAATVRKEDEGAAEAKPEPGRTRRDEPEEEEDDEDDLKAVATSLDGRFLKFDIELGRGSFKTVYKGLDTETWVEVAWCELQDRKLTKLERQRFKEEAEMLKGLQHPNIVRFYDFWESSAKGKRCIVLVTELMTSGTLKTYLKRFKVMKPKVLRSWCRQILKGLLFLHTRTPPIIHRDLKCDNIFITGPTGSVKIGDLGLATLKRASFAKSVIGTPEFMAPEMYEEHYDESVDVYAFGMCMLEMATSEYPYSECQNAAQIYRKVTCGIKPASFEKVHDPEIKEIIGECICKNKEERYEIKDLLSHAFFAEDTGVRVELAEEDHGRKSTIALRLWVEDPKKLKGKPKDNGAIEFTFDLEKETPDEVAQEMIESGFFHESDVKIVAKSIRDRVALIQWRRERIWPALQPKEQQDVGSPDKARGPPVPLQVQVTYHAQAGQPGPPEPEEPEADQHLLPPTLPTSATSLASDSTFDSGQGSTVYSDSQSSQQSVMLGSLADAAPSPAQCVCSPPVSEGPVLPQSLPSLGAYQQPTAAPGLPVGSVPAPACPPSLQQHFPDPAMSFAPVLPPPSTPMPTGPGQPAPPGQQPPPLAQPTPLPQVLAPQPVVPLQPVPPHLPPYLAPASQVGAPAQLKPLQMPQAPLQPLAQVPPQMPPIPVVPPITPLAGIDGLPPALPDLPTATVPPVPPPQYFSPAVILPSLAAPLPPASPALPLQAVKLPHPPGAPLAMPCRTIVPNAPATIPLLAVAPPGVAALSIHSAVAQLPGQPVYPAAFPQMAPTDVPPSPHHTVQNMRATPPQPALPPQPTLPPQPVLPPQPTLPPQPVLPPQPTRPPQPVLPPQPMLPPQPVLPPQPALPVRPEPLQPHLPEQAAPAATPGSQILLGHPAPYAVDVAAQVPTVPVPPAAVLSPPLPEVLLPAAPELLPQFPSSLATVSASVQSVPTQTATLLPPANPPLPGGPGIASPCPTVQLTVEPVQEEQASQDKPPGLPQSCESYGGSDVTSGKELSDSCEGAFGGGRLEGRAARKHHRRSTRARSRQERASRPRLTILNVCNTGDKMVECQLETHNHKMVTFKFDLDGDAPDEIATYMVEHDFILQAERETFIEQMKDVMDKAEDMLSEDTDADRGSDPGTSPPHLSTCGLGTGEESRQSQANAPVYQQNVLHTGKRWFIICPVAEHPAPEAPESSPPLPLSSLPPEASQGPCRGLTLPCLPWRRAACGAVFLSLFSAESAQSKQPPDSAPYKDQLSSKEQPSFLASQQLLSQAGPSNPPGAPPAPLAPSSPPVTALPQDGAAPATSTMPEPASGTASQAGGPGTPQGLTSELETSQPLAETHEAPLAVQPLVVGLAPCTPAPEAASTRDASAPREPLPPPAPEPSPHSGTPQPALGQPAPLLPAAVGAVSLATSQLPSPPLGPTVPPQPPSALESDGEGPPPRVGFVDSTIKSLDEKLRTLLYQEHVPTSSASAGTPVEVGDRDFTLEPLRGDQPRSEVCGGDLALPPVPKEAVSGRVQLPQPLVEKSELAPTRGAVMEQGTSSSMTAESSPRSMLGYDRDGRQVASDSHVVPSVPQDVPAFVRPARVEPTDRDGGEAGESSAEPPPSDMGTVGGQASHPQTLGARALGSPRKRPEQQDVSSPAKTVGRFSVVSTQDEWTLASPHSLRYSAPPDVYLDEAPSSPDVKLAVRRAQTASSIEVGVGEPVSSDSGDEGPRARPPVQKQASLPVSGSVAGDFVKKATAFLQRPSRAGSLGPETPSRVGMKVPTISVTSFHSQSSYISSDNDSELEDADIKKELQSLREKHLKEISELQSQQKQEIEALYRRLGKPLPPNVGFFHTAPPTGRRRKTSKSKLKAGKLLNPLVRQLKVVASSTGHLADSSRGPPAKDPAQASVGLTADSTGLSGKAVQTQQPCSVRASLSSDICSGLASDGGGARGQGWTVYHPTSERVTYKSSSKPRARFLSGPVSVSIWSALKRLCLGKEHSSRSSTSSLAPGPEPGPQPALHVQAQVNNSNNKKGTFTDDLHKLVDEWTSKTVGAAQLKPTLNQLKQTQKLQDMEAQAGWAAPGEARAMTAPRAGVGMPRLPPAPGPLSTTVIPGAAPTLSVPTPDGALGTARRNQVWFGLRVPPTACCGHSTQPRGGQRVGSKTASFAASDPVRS
The target is the same in data set [4]. Kind of data set: Inhibition of Wnk2 ATP Loop labeling site in human A-375 cells at 0.05 uM by KiNativ Profiling analysis relative to control. It counts as cell-based.
Data set [5] addresses Mitogen-activated protein kinase 8 (Homo sapiens, UniProt P45983). Put plainly: Inhibition of JNK1 Lys2 labeling site in human A-375 cells at 0.5 uM by KiNativ Profiling analysis relative to control. The data set is classed as cell-based.
For data set [6], the target named is Tyrosine-protein kinase Fer (Homo sapiens, UniProt P16591). Kind of data set: Inhibition of FER ACT labeling site in human A-375 cells at 0.05 uM by KiNativ Profiling analysis relative to control. It counts as cell-based.
Chain of Tyrosine-protein kinase Fer (P16591 whole entry, looked up, canonical isoform): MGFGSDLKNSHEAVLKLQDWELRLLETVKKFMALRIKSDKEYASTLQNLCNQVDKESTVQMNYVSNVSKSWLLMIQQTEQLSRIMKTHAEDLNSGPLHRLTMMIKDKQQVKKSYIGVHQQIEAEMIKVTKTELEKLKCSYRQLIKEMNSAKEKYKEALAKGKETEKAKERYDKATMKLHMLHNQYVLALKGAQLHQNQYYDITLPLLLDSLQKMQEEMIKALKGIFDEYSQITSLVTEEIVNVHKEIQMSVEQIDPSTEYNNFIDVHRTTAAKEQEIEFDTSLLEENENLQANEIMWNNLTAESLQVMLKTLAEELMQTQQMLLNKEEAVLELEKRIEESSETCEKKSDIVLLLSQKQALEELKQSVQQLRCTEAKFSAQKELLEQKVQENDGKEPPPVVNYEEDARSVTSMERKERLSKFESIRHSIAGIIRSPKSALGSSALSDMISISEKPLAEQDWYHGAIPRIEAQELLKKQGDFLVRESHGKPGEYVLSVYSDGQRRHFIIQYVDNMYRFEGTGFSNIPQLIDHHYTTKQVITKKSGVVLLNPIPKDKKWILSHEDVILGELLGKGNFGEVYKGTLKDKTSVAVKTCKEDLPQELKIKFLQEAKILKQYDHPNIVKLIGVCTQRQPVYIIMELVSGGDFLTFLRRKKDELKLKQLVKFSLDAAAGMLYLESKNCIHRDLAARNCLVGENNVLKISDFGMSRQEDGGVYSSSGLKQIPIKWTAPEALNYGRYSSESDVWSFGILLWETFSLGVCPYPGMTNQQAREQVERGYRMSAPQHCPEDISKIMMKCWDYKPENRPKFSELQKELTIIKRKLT
Data set [7] has as its target Casein kinase I isoform epsilon (Homo sapiens) (UniProt P49674). Kind of data set: Inhibition of CK1epsilon Lys2 labeling site in human A-375 cells at 0.05 uM by KiNativ Profiling analysis relative to control. The data set is classed as cell-based.
Data set [8] has as its target Serine/threonine-protein kinase 38 (Homo sapiens) (UniProt Q15208). Put plainly: Inhibition of NDR1 Lys2 labeling site in human A-375 cells at 0.05 uM by KiNativ Profiling analysis relative to control. It counts as cell-based.
The target in data set [9] is Receptor tyrosine-protein kinase erbB-3 (Homo sapiens) (UniProt P21860). Kind of data set: Inhibition of HER3/ErbB3 ACT labeling site in human A-375 cells at 0.5 uM by KiNativ Profiling analysis relative to control. The data set is classed as cell-based.
In data set [10] the target is Serine/threonine-protein kinase MARK2 (Homo sapiens) (UniProt Q7KZI7). Put plainly: Inhibition of MARK2 Lys2 labeling site harbouring DLKAENLLLDADMNIK in human A-375 cells at 0.05 uM by KiNativ Profiling analysis relative to control. It counts as cell-based.
The target of data set [11] is Serine/threonine-protein kinase 10 (Homo sapiens) (UniProt O94804). Kind of data set: Inhibition of LOK Lys1 labeling site in human A-375 cells at 0.5 uM by KiNativ Profiling analysis relative to control. It counts as cell-based.
Data set [12] deals with TRAF2 and NCK-interacting protein kinase (Homo sapiens) (UniProt Q9UKE5). Kind of data set: Inhibition of ZC2/TNIK Lys1 labeling site in human A-375 cells at 5 uM by KiNativ Profiling analysis relative to control. The data set is classed as cell-based.
Data set [13] deals with Serine/threonine-protein kinase WNK4 (Homo sapiens) (UniProt Q96J92). Put plainly: Inhibition of Wnk4 Lys2 labeling site in human A-375 cells at 0.05 uM by KiNativ Profiling analysis relative to control. It counts as cell-based.
Data set [14] has as its target Diacylglycerol kinase alpha (Homo sapiens) (UniProt P23743). Put plainly: Inhibition of DGKA ATP labeling site harbouring in human A-375 cells at 0.5 uM by KiNativ Profiling analysis relative to control. It counts as cell-based. The method, boiled down: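 Live A375 melanoma cells were treated with compound at 0.5 or 5 μM, then lysed. Lysates were labeled with a lysine-reactive ATP or ADP-biotin probe. The read-out was protection of each kinase probe-labeling site from labeling, relative to control.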

Data set [15] concerns the target Cyclin-dependent kinase 17 (Homo sapiens) (UniProt Q00537). Put plainly: Inhibition of PCTAIRE2 Lys2 labeling site in human A-375 cells at 0.5 uM by KiNativ Profiling analysis relative to control. The data set is classed as cell-based.
The nature of data set [16]: Half life in Swiss albino mouse at 1 mg/kg, iv measured upto 24 hrs by LC/MS/MS analysis. As to conditions: in vivo. It counts as ADME, organism-based. The method, boiled down:
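Male Swiss albino mice. […] Blood was taken into K2EDTA from three mice per time point, from 0 to 24 h. Plasma was precipitated with acetonitrile and analysed by LC/MS/MS (LLOQ 1.138 ng/mL).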

In data set [17] the target is T1, Ephrin type-B receptor 4 (Homo sapiens) (UniProt P54760).
T1 sequence (whole entry): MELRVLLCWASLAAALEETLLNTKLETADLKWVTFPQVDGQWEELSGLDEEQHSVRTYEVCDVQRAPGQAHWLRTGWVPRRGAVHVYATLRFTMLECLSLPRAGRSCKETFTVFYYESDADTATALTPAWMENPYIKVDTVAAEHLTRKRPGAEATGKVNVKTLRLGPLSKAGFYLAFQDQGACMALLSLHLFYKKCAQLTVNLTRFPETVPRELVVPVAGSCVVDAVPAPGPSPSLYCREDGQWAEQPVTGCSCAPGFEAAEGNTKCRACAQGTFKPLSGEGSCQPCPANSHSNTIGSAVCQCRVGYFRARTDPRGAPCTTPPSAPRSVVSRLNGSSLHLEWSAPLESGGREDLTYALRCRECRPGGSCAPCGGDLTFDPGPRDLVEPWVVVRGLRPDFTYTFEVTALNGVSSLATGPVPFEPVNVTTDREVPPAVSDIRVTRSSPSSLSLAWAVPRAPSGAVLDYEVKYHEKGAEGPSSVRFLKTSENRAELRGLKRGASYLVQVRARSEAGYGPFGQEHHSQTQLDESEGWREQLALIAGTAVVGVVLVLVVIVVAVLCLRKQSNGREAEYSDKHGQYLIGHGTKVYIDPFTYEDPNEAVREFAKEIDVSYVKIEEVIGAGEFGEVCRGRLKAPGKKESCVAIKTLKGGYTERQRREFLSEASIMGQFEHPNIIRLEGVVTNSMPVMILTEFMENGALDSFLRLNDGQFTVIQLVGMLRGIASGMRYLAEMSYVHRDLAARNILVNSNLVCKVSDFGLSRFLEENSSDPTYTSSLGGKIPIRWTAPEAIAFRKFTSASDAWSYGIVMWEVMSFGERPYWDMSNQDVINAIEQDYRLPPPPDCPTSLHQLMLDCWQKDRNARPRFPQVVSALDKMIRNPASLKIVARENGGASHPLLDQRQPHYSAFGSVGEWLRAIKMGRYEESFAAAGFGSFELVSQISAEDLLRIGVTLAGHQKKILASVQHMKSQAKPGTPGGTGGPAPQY
Put plainly: Inhibition of EphB4 ACT labeling site in human Huh-7 cell lysate at 1 uM by KiNativ Profiling analysis relative to control. It counts as subcellular.

Data set [18] deals with Tyrosine-protein kinase ABL1 (Homo sapiens, UniProt P00519). Put plainly: Inhibition of ABL Lys1 labeling site in human Huh-7 cell lysate at 1 uM by KiNativ Profiling analysis relative to control. The data set is classed as subcellular.
The target of data set [19] is Tyrosine-protein kinase ABL2 (Homo sapiens, UniProt P42684). Kind of data set: Inhibition of ARG Lys1 labeling site in human Huh-7 cell lysate at 1 uM by KiNativ Profiling analysis relative to control. It counts as subcellular.

Chain of Cyclin-dependent kinase 17 (Homo sapiens) (Q00537 whole entry, looked up): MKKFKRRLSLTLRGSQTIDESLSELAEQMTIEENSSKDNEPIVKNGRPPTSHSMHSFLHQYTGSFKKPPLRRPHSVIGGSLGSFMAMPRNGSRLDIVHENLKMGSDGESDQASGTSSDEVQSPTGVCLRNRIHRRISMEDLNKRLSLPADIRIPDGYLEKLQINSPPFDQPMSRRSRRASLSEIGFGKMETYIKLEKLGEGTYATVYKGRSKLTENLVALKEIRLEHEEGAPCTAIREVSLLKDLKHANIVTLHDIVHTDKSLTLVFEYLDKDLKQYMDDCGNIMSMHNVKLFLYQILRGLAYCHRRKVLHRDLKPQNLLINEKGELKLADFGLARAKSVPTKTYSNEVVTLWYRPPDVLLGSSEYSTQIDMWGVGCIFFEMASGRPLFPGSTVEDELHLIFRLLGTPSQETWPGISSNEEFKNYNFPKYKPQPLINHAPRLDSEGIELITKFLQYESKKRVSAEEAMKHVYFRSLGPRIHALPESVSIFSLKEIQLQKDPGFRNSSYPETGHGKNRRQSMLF
Chain of Diacylglycerol kinase alpha (Homo sapiens) (P23743 whole entry): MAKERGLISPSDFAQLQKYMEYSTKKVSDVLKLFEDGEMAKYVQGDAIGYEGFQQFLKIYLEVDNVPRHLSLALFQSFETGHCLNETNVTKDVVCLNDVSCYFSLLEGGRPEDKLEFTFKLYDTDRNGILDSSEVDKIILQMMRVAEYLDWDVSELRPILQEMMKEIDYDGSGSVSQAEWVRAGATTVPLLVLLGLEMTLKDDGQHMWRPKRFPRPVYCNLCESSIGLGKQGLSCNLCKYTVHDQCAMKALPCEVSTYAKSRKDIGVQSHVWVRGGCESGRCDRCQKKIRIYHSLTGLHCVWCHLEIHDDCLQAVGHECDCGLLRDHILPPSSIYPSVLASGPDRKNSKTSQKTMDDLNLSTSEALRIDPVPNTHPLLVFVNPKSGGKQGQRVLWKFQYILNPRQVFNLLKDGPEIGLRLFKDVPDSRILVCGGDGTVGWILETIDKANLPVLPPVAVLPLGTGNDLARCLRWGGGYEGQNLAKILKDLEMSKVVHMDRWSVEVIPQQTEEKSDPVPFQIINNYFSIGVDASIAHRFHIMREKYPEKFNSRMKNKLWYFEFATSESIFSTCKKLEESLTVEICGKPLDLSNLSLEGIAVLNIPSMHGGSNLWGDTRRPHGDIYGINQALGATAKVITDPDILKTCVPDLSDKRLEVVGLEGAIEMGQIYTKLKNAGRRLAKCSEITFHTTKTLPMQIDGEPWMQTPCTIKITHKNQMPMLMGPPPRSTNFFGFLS
Chain of Mitogen-activated protein kinase 8 (P45983 whole entry): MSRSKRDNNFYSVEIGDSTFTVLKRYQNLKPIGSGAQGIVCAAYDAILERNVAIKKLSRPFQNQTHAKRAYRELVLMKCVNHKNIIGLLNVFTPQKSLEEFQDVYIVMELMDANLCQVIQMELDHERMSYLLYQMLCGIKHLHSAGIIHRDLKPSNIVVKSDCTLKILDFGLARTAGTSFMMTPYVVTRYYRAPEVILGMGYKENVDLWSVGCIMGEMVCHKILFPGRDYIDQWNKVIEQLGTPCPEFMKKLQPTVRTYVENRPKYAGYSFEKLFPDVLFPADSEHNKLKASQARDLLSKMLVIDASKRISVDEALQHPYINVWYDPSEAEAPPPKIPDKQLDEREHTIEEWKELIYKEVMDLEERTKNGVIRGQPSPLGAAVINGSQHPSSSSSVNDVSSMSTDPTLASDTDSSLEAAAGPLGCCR

In the case of `CCN1CCN(Cc2ccc(NC(=O)c3ccc(C)c(/C=C/c4cnc5[nH]ccc5c4OC)c3)cc2C(F)(F)F)CC1`, the inhibition – broadly, the drop in the measured response relative to a control, in per cent – is above 92% in [1]; 1.2% in data set [2]; 13.7% in data set [3]; 5% in data set [4]; 40.6% in [5]; -9.9% in [6]. Moreover, the inhibition was -9.6% in data set [7]; 19.2% in [8]; 12.2% in data set [9]; 11.6% in data set [10]; 60.7% in data set [11]; above 95% in data set [12]. Moreover, the inhibition in data set [13] is -9.1%; in data set [14], -8.3%; in data set [15], 29.6%. The molecule further returned a t1/2 in data set [16] of 4.66 h.
As to `CCN1CCN(Cc2ccc(NC(=O)c3ccc(C)c(Oc4ccnc5[nH]ccc45)c3)cc2C(F)(F)F)CC1`, the inhibition was above 92% in [1]; 19.2% in data set [2]; 13.1% in [3]; 2.4% in [4]; 73.7% in data set [5]; 62% in data set [6]. Moreover, the inhibition was -0.7% in [7]; 30% in data set [8]; 5.1% in data set [9]; 19.5% in [10]; 71.7% in [11]; above 95% in data set [12]. For the same molecule, the values for the inhibition in data set [13], in [14] and in [15] were 0.1%, -9.4% and 54.6%, respectively. This molecule gave a t1/2 in data set [16] of 2.03 h.
As for `CNc1cc(Oc2cc(C(=O)Nc3cc(-n4cnc(C)c4)cc(C(F)(F)F)c3)ccc2C)ncn1`, the inhibition is 1.2% in [17], 51.8% in data set [18] and 51.8% in data set [19].
Take `CNc1cc(Oc2cc(C(=O)Nc3cc(N4CCN(C)CC4)cc(C(F)(F)F)c3)ccc2C)ncn1`: the inhibition in data set [17] was determined as 0.2%; in [18], 48.4%; in data set [19], 48.4%.
